Series [1] addresses T1, Diacylglycerol O-acyltransferase 1 (Homo sapiens, UniProt O75907).
T1 sequence (O75907 whole entry): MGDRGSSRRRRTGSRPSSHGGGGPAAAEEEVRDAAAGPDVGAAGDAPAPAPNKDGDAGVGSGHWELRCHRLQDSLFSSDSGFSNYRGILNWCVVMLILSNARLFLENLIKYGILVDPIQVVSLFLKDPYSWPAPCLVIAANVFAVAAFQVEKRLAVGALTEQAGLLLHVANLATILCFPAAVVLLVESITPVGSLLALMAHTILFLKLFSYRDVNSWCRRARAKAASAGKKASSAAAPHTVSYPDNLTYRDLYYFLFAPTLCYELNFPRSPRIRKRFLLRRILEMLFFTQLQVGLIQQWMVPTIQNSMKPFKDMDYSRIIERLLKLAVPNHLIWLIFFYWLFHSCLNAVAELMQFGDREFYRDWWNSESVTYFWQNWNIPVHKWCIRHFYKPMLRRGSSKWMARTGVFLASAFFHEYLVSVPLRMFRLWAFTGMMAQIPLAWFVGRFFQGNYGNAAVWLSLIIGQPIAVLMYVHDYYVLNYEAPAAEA
Description: Inhibition of human liver flag-tagged DGAT1 expressed in baculovirus infected insect cells after 2 hrs by SPA.

Series [2] relates to Rattus norvegicus. Description: Toxicity in Sprague-Dawley rat assessed as elevation of plasma AST level at 50 mg/kg, iv administered as single dose. The class given is organism-based. More on the design: dose 50 mg/kg, route intravenous. As to conditions: in vivo; call rule not given here.
Series [3] has as its system Rattus norvegicus. The experiment in a line: Toxicity in Sprague-Dawley rat assessed as elevation of plasma ALT level at 50 mg/kg, iv administered as single dose. Type of series: organism-based. More on the design: dose 50 mg/kg, route intravenous. The settings on record: in vivo.
Series [4] addresses T2, Cytochrome P450 1A2 (Homo sapiens, UniProt P05177).
T2 sequence (P05177 whole entry): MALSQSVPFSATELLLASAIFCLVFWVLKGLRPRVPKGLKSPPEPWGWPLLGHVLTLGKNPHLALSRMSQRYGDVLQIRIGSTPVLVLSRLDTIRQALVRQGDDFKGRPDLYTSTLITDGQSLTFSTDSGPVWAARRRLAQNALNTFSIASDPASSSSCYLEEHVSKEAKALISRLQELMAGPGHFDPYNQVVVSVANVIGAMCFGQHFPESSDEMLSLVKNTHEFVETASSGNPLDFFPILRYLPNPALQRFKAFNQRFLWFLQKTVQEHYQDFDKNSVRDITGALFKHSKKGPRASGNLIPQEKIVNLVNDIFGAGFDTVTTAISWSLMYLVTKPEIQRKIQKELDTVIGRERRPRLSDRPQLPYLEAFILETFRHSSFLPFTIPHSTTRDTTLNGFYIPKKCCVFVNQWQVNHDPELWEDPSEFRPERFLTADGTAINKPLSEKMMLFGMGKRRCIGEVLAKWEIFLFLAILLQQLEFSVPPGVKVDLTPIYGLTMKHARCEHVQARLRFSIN
The experiment in a line: Inhibition of CYP1A2 (unknown origin) at 10 uM. The class given is ADME.

Series [5] concerns Salmonella typhimurium. The experiment in a line: Genotoxicity in Salmonella typhimurium. Type of series: toxicity, organism-based. As to conditions: salmonella enterica subsp. enterica serovar typhimurium.
For series [6], the system named is Cynomolgus monkey. The experiment in a line: Toxicity in cynomolgus monkey assessed as QTc interval prolongation at 1 mg/kg/day, po by 28-day multiple-dose toxicity study relative to control. Type of series: organism-based, Macaca fascicularis. Further details: route oral. The settings on record: in vivo. In short, it runs like this:
(§1)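 Cynomolgus monkeys were dosed po at 1, 10 and 100 mg kg−1 day−1 for 28 days. Plasma ALT and AST were measured and QTc intervals were recorded, with eight monkeys in the 100 mg/kg group.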

The test system of series [7] is Rattus norvegicus. The experiment in a line: Toxicity in Sprague-Dawley rat assessed as clinical pathology parameters at 100 to 500 mg/kg, po by 28-day multiple-dose toxicity study. The settings on record: in vivo. More on the design: dose 100-500 mg/kg, route oral. Type of series: organism-based. The method, boiled down:
(§2)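 Sprague−Dawley rats were dosed po at 100 and 500 mg kg−1 day−1 for 28 days. Clinical pathology was assessed for treatment-related changes, including sebaceous gland atrophy.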

In series [8] the test system is Cynomolgus monkey. Description: Toxicity in cynomolgus monkey assessed as QTc interval prolongation at 10 mg/kg/day, po by 28-day multiple-dose toxicity study relative to control. The class given is organism-based, Macaca fascicularis. More on the design: route oral. The settings on record: in vivo. The method, boiled down:
as §1

In series [9] the target is Cytochrome P450 3A4 (Homo sapiens, UniProt P08684). The experiment in a line: Inhibition of CYP3A4 (unknown origin) at 10 uM. The class given is ADME.
The nature of series [10]: Clearance in Sprague-Dawley rat at 1 mg/kg, iv. Type of series: ADME, organism-based. Further details: dose 1 mg/kg, route intravenous. The settings on record: in vivo.
Series [11] has as its system CHL (Chinese hamster lung cells). The experiment in a line: Toxicity in CHL cells assessed as chromosomal aberration.
The target of series [12] is Cytochrome P450 2D6 (Homo sapiens, UniProt P10635). Description: Inhibition of CYP2D6 (unknown origin) at 10 uM. Type of series: ADME.
Series [13] deals with Cytochrome P450 2C9 (Homo sapiens, UniProt P11712). The experiment in a line: Inhibition of CYP2C9 (unknown origin) at 10 uM. The class given is ADME.
Series [14] has as its system Rattus norvegicus. The experiment in a line: Toxicity in Sprague-Dawley rat assessed as sebaceous gland atrophy at 100 to 500 mg/kg, po by 28-day multiple-dose toxicity study. Type of series: organism-based. More on the design: dose 100-500 mg/kg, route oral. The settings on record: in vivo. The method, boiled down:
as §2

Each structure is given as a SMILES string.

Cytochrome P450 2C9, sequence (P11712 whole entry): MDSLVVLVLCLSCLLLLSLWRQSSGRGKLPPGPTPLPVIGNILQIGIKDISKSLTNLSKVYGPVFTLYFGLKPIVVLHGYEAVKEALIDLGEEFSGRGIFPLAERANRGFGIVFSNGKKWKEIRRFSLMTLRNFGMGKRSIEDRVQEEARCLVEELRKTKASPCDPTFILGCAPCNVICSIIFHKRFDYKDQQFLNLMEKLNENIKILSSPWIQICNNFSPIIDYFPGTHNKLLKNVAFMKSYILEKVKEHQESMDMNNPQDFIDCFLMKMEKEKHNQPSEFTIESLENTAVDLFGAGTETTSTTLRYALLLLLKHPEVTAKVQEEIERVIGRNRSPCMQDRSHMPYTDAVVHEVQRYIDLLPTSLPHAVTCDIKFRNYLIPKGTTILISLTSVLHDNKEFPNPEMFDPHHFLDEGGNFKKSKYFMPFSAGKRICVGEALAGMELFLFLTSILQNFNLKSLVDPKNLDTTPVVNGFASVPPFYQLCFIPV
Cytochrome P450 2D6, sequence (P10635 whole entry): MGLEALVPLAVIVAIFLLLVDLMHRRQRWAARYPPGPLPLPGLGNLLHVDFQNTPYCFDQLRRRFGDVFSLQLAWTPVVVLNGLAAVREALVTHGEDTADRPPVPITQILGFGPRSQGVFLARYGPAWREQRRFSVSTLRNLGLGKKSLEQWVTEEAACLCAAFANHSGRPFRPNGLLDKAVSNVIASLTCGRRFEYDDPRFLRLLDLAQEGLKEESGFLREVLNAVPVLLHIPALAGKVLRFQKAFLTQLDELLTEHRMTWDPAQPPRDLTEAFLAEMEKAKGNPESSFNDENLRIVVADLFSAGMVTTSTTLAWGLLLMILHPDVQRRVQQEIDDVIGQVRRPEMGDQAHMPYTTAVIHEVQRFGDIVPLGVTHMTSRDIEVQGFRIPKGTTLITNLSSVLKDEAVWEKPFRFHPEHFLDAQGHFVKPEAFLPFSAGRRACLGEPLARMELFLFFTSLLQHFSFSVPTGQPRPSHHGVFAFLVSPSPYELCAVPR
Cytochrome P450 3A4, sequence (P08684 whole entry): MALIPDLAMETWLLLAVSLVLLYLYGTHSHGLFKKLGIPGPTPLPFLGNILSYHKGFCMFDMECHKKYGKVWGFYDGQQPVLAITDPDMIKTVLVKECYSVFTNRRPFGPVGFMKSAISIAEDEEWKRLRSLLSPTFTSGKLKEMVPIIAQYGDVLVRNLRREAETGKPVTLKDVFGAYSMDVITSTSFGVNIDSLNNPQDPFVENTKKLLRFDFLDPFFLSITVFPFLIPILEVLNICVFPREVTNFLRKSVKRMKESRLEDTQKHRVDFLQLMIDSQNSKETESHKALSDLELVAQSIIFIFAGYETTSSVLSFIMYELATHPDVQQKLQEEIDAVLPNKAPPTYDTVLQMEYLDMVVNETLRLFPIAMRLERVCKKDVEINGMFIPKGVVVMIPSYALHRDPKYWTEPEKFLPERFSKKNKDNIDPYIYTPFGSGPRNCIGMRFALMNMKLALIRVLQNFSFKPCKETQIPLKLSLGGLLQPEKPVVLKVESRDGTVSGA

Consider `Nc1cccc2c1N=C(c1ccc(Br)cc1)CO2`, for which, in [1], the IC50 was over 10 µM.
`CNc1ncnc2c1N=C(c1ccc(Br)cc1)CO2` displayed an IC50 in [1] of over 10 µM.
For the compound `CC1(C)Oc2nc(O)nc(N)c2N=C1c1ccc([C@H]2CC[C@H](CC(=O)O)CC2)cc1`, the Activity result in series [2] and in series [3] was “Toxic” in each case.
In the case of `CN(C)c1ncnc2c1N=C(c1ccc(Br)cc1)CO2`, the IC50 in series [1] was over 10 µM.
As to `Cc1nc(N)c2c(n1)OC(C)(C)C(c1ccc([C@H]3CC[C@H](CC(=O)O)CC3)cc1)=N2`, the “inhibition (INH)” value in series [4], in series [9], in series [12] and in [13] was “Not Active” in each case. The Activity entry is recorded as “Non-toxic” in [5]; “Non-toxic” in [6]; “Non-toxic” in series [7]; “Non-toxic” in [8]; “Toxic” in series [11]; “Toxic” in [14]. Besides, in series [10], the clearance is 3.5 mL/min/kg.
Consider `CC1(C)Oc2nc(C(F)(F)F)nc(N)c2N=C1c1ccc([C@H]2CC[C@H](CC(=O)O)CC2)cc1`, for which the clearance in series [10] was 1.33 mL/min/kg.
For the compound `Nc1nc(N)c2c(n1)OCC(c1ccc(Br)cc1)=N2`, the IC50 in series [1] is over 10 µM.
On to `CC1(C)Oc2ncnc(N)c2C=C1c1ccc2c(c1)CC[C@]21CC[C@@H](CC(=O)O)CC1`, for which the clearance in [10] was 21.7 mL/min/kg.
As for `Nc1nc(O)nc2c1N=C(c1ccc(Br)cc1)CO2`, the half-inhibitory concentration (IC50) in series [1] is over 10 µM.
`CN(C)c1nc(N)c2c(n1)OCC(c1ccc(Br)cc1)=N2` showed an IC50 in series [1] of over 10 µM.
Consider `CC1(C)Oc2ncnc(N)c2C=C1c1ccc([C@H]2CC[C@H](CC(=O)O)CC2)cc1`, for which, in [10], the clearance was 23.3 mL/min/kg.

As usually defined, the IC50 is the midpoint of a concentration-inhibition curve. Broadly, the clearance is the volume of plasma or blood freed of the substance per unit of time.

(Values after ChEMBL document CHEMBL3232847, “Discovery of 6-phenylpyrimido[4,5-b][1,4]oxazines as potent and selective acyl CoA:diacylglycerol acyltransferase 1 (DGAT1) inhibitors with in vivo efficacy in rodents” (J Med Chem, 2014).)
